From ChEMBL document CHEMBL5653631, “A Potent and Selective ULK1 Inhibitor Suppresses Autophagy and Sensitizes Cancer Cells to Nutrient Stress” (iScience, 2018)
Blank lines part the entries; values can stand above or below the compound they belong to.

Tests used:
[1] = target: Serine/threonine-protein kinase SBK1 (Homo sapiens) (UniProt Q52WX2); test: Inhibition of human recombinant SBK1 at 500 nM related to control ULK1
[2] = target: T1, Interleukin-1 receptor-associated kinase 4 (Homo sapiens) (UniProt Q9NWZ3); test: Inhibition of human recombinant IRAK4 at 15 nM in presence of ATP by radiometric assay relative to control
T1 sequence (whole entry): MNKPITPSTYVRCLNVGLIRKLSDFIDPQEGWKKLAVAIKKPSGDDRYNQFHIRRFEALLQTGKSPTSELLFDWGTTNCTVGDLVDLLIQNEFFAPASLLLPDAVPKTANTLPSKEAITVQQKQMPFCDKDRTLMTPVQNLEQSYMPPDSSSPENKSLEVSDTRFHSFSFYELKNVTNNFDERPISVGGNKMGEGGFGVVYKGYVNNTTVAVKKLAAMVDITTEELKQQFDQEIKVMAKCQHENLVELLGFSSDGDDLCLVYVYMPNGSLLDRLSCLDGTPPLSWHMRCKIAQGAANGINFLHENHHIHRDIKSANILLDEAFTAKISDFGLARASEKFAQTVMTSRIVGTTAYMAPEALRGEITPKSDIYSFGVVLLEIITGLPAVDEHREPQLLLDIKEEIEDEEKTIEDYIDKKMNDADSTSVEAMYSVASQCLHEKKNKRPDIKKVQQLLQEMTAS

[3] = target: T2, Serine/threonine-protein kinase TAO1 (Homo sapiens) (UniProt Q7L7X3); test: Inhibition of human recombinant TAO1 at 15 nM in presence of ATP by radiometric assay relative to control
T2 sequence (whole entry): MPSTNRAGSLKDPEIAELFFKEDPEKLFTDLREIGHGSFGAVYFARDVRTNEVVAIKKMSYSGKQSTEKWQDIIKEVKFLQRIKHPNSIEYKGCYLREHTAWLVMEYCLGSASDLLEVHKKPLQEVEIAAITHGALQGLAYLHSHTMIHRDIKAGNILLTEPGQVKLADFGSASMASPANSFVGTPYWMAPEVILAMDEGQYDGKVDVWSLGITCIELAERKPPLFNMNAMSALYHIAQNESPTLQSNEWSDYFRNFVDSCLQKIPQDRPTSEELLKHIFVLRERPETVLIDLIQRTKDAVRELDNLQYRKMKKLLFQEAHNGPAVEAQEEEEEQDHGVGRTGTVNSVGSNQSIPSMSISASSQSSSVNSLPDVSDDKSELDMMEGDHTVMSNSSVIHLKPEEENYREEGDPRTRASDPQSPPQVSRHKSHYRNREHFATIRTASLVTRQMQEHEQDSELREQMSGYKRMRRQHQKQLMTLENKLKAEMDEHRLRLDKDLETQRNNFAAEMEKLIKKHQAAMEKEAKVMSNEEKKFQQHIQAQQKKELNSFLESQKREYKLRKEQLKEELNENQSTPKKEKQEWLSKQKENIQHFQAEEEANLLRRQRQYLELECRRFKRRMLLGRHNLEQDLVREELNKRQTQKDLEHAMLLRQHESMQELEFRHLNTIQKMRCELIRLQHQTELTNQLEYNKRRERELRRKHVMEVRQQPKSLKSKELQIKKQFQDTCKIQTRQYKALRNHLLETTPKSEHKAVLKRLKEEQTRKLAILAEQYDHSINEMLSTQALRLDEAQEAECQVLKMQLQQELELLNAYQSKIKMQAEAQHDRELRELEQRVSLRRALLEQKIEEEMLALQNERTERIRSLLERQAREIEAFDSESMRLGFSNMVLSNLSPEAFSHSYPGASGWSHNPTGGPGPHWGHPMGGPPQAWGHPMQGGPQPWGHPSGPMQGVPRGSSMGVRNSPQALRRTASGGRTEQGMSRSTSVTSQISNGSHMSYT

[4] = target: Misshapen-like kinase 1 (Homo sapiens) (UniProt Q8N4C8); test: Inhibition of human recombinant MINK at 15 nM related to control ULK1
[5] = target: T3, Serine/threonine-protein kinase D3 (Homo sapiens) (UniProt O94806); test: Inhibition of human recombinant PKD3 at 15 nM related to control ULK1
T3 sequence (whole entry): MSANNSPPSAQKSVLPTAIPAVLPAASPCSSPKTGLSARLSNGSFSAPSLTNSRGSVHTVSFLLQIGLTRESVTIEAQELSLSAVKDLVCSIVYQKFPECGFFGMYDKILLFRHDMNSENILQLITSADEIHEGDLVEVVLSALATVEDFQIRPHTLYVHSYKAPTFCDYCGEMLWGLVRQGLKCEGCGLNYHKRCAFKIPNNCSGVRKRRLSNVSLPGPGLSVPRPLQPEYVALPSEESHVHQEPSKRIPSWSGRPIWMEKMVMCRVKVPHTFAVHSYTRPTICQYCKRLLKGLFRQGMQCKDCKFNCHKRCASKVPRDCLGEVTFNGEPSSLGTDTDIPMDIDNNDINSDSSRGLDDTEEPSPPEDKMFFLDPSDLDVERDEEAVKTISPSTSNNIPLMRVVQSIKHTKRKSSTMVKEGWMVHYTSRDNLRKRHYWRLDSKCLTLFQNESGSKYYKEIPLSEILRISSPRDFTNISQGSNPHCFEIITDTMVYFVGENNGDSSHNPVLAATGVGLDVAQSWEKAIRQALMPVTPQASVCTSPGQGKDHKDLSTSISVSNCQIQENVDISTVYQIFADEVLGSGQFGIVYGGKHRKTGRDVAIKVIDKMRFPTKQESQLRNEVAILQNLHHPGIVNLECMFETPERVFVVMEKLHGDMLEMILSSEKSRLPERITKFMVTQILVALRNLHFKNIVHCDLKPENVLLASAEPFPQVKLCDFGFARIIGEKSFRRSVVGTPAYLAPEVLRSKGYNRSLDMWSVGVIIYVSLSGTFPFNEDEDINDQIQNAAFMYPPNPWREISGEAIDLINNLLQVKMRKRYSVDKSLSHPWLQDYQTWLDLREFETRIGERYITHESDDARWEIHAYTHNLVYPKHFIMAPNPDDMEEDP

[6] = target: Serine/threonine-protein kinase tousled-like 2 (Homo sapiens) (UniProt Q86UE8); test: Inhibition of human recombinant TLK2 at 15 nM related to control ULK1
[7] = target: Tyrosine-protein kinase receptor UFO (Homo sapiens) (UniProt P30530); test: Inhibition of human recombinant AXL at 40 nM related to control ULK1
How it was run: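 Radiometric activity assays in a panel of 327 human recombinant kinases, each run in duplicate at one inhibitor concentration. Activity remaining is expressed as percent of vehicle control, and percent inhibition is calculated as 100% minus percent activity remaining.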

Chain of Misshapen-like kinase 1 (Homo sapiens) (Q8N4C8 whole entry, looked up): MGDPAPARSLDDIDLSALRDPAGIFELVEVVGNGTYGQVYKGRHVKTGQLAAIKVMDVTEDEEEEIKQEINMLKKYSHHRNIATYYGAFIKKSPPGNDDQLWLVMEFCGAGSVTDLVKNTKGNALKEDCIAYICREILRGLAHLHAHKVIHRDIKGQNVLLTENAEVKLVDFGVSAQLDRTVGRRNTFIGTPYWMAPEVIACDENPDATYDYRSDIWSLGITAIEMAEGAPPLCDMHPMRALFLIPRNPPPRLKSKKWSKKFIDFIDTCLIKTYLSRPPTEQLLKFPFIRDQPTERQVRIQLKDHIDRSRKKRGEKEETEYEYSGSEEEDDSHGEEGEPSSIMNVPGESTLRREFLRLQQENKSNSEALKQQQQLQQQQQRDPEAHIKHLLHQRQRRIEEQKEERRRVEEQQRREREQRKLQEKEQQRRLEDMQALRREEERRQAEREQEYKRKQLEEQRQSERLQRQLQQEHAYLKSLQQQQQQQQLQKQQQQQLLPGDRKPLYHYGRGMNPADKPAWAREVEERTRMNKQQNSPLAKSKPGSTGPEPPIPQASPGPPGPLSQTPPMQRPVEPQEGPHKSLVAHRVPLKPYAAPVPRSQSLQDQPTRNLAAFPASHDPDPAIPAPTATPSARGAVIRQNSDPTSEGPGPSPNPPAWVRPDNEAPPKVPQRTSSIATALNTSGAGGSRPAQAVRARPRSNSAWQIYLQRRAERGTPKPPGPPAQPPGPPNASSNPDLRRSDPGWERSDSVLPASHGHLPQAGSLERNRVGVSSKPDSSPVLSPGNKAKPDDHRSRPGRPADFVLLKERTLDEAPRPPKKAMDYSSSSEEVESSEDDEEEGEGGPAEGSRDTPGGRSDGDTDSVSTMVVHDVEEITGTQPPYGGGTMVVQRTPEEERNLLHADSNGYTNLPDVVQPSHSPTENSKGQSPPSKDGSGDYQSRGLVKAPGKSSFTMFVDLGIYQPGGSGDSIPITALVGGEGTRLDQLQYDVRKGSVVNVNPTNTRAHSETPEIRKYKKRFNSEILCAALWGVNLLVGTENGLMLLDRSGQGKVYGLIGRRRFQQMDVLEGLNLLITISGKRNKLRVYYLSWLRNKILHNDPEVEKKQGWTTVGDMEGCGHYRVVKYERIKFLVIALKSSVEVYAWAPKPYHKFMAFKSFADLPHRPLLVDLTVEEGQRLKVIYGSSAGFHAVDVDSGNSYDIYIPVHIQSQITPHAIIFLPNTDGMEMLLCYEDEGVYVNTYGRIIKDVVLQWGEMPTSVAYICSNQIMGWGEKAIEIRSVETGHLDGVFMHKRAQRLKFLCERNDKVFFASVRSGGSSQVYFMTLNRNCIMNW
Chain of Serine/threonine-protein kinase SBK1 (Homo sapiens) (Q52WX2 whole entry): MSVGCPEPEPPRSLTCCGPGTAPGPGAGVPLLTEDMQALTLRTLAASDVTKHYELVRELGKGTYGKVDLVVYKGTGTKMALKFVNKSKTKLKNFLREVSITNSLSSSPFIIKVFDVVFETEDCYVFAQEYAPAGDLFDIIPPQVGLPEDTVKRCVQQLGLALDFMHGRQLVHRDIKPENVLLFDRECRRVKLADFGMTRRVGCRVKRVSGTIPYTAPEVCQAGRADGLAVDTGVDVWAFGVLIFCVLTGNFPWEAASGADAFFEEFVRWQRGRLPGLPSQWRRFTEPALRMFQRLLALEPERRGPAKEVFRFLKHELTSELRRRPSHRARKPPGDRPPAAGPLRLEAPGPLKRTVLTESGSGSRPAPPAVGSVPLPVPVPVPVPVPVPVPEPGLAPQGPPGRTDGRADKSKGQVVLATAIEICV
Chain of Tyrosine-protein kinase receptor UFO (Homo sapiens) (P30530 whole entry): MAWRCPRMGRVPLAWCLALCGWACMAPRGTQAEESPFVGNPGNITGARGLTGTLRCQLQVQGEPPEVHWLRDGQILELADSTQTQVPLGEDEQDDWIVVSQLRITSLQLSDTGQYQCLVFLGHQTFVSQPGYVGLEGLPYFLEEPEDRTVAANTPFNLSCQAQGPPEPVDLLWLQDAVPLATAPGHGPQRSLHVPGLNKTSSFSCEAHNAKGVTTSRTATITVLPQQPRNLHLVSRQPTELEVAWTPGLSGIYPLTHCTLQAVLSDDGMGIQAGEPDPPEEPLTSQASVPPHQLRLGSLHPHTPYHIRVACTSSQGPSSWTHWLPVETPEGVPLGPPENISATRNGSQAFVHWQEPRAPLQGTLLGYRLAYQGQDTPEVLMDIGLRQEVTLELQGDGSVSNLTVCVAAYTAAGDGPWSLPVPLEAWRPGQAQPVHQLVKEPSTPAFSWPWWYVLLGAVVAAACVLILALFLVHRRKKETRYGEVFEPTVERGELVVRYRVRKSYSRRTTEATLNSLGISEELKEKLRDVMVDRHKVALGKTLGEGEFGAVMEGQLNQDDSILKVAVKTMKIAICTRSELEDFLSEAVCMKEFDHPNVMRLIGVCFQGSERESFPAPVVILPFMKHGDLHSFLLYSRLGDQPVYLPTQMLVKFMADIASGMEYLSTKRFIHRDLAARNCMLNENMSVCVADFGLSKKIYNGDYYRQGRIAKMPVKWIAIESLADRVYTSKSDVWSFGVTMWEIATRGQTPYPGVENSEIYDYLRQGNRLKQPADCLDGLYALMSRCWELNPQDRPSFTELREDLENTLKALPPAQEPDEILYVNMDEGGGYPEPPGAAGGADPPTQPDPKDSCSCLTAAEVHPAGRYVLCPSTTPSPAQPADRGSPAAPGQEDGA
Chain of Serine/threonine-protein kinase tousled-like 2 (Homo sapiens) (Q86UE8 whole entry, looked up): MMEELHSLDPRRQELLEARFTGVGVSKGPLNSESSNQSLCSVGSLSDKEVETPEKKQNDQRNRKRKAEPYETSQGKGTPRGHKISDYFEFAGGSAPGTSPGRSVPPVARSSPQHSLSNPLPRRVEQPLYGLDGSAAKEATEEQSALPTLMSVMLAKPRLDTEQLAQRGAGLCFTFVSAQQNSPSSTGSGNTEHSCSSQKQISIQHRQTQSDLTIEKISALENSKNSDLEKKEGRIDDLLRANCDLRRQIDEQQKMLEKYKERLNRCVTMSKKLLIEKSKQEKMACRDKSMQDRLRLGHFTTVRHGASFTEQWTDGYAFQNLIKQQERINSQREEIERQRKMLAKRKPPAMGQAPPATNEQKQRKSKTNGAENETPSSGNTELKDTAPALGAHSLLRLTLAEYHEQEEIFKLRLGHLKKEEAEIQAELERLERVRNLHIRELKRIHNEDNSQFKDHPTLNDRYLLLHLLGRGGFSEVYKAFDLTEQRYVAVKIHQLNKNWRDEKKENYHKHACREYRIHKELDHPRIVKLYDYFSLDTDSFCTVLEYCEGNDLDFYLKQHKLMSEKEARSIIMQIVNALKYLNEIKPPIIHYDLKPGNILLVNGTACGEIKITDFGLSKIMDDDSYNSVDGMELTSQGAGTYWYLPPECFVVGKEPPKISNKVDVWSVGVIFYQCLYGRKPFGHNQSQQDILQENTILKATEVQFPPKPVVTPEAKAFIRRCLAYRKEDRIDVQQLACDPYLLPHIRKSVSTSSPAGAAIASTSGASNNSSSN

fold change (FC) [1]: 0.68
Compound: CNC(=O)c1ccccc1Oc1nc(Nc2cc(OC)c(OC)c(OC)c2)ncc1Br

inhibition [2]: 0%
inhibition [3]: 0%
fold change (FC) [4]: 0.05
fold change (FC) [5]: 0.08
fold change (FC) [6]: 0.03
Compound: CC(C)[C@H](NC(=O)c1cc(-c2cnn3cc(-c4ccc(OCCN5CCCCC5)cc4)cnc23)cs1)C(F)(F)F

fold change (FC) [7]: 0.07
Compound: O=C(N[C@@H](C1CC1)C(F)(F)F)c1cc(-c2cnn3cc(-c4ccc(F)cc4)cnc23)cs1
